Data: PubChem BioAssay AID624205 (Southern Research Specialized Biocontainment Screening …, 2012)
Where “and” joins values, the source holds several entries; their conditions need not be identical. Equal values may be shown once. Inconclusive results are not listed. Calls of active or inactive are those of the source.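 The calls were made as follows: active = viability under 80% at one or more tested concentrations, counted as toxic; inconclusive = replicate runs disagree on the viability criterion; inactive = viability at or above 80% at every dose.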

Legend:
[1] = viability loss in Vero kidney cells – cell-based, set 3, cytotoxicity control for PfM18AAP inhibitor project, dose response (AID 624205); settings: Vero E6 viability, CellTiter-Glo luminescence, 72 h; at 50 µM (top of the series)
In short: (§1)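 Material: Vero E6 cells. Quantity: 3000 cells per well. Doses: 2-fold compound dilution series. Schedule: 72 h compound exposure at 37 °C with 5% CO2. Detection: CellTiter-Glo luminescence. Read-out basis: % viability versus vehicle wells, CC50 from 4-parameter fit bounded 0–100. Control set: DMSO vehicle wells.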

[2] = tested on: Vero E6 viability, CellTiter-Glo luminescence, 72 h; experiment: as above
In short: as §1

| Compound | viability [1] | CC50 [2] |
| --- | --- | --- |
| COc1ccc(CCN(C)c2cc(C)nc3ccccc23)cc1OC | 80.7% (inactive) | – |
| COc1ccc(C2CCN(c3ccnc4ccccc34)CC2)cc1OC | – | 23.7 µM |
| CCN(CCc1ccc(O)c(O)c1)c1c2ccccc2nc2ccccc12 | – | 34.6 µM |
| CN(CCc1ccc(O)c(O)c1)c1ncnc2ccccc12 | 95.4% (inactive) | – |
| CCN(CC)Cc1cc(Nc2ccnc3cc(Cl)ccc23)ccc1O | – | 40.1 µM |
| COc1cc(Br)c(CCNc2c3c(nc4ccccc24)CCCC3)cc1OC | – | 20.1 µM |
| CN(CCc1ccc(O)c(O)c1)c1ccnc2c(F)cccc12 | 86% (inactive) | – |
| Oc1cccc(CCNc2ccnc3ccccc23)c1O | 93.2% (inactive) | – |
| COc1cc(Br)c(CCNc2c3ccccc3nc3ccccc23)cc1OC | – | 5.03 µM |
| CC(Cc1ccc(O)c(O)c1)Nc1ccnc2ccccc12 (stereo not given) | 83.9% (inactive) | – |
| CCN(CCc1ccc(OC)c(OC)c1)c1c2ccccc2nc2ccccc12 | – | 15.4 µM |
| COc1cc(Br)c(CCNc2ccnc3ccccc23)cc1OC | – | 15.9 µM |
| Nc1c2ccccc2nc2ccccc12 | – | 10.3 µM |
| Cc1cc(N(C)CCc2ccc(O)c(O)c2)c2ccccc2n1 | 89.8% (inactive) | – |
| CN(CCCc1ccc(O)c(O)c1)c1c2ccccc2nc2ccccc12 | – | 21.9 µM |
| Oc1ccc(CCCNc2c3c(nc4ccccc24)CCCC3)cc1O | 92.3% (inactive) | – |
| CN(CCCc1ccc(O)c(O)c1)c1ccnc2ccccc12 | 88.4% (inactive) | – |
| CCOc1ccc2nccc(N(C)CCc3ccc(OC)c(OC)c3)c2c1 | – | 41 µM |
| Cc1cccc2c(NCCc3ccc(O)c(O)c3)ccnc12 | 95.1% (inactive) | – |
| COc1ccc(CCNC(=O)c2cc(C)ccc2N)cc1OC | 95.6% (inactive) | – |
| COc1ccc(CCN(C)c2ncnc3ccccc23)cc1OC | 85.7% (inactive) | – |
| CC(C)(CNc1ccnc2ccccc12)c1ccc(O)c(O)c1 | – | 15 µM |
| COc1ccc(CCCN(C)c2c3ccccc3nc3ccccc23)cc1OC | – | 9.23 µM |
| COc1ccc(CCNc2ccnc3cc(Cl)ccc23)cc1OC | – | 41.6 µM |
| COc1ccc(CCN(C)c2c3ccccc3nc3ccccc23)cc1OC | – | 12.9 µM and 9.77 µM |
